Results as given in ChEMBL document CHEMBL2146434, “Synthesis and biological evaluation of new amino acid and dipeptide derivatives of neocryptolepine as anticancer agents” (J Med Chem, 2012).
Structures can show the parent of a compound that is named as a salt.

How the values were obtained:
[1] = Solubility of the compound in water; type: physicochemical; conditions: buffer
KB = experiment: Cytotoxicity against human KB cells after 72 hrs by SRB assay; type: functional, cell-based
MCF7 = experiment: Cytotoxicity against human MCF7 cells after 72 hrs by SRB assay; type: functional, cell-based; conditions: MCF7, 72 h
In short: (§1)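 IC50 is the compound concentration giving 50% inhibition of cell proliferation. It was determined on normal mouse BALB/3T3 fibroblasts and on human A549, MCF-7 and LoVo cancer lines, with doxorubicin hydrochloride and DiMIQ as reference compounds.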

LoVo = experiment: Cytotoxicity against human LoVo cells after 72 hrs by SRB assay; type: functional, cell-based; in short: as §1
[2] = Ratio of IC50 for compound to ratio of IC50 for DiMIQ for BALB mouse 3T3 cells; type: cell-based; conditions: read-out: Ratio IC50
A549 = experiment: Cytotoxicity against human A549 cells after 72 hrs by SRB assay; type: functional, cell-based; conditions: A549, 72 h; in short: as §1

SMILES	solubility [1]	IC50 (KB)	IC50 (MCF7)	IC50 (LoVo)	selectivity ratio [2]	IC50 (A549)
Cc1c2c3cc(NC(=O)CNC(=O)[C@@H](N)Cc4cnc[nH]4)ccc3nc-2n(C)c2ccccc12.Cl	soluble	3640 nM				
Cc1c2c3cc(NC(=O)[C@@H](N)Cc4cnc[nH]4)ccc3nc-2n(C)c2ccccc12.Cl	soluble	3460 nM				
COc1cccc2c1C(=O)c1c(O)c3c(c(O)c1C2=O)C[C@@](O)(C(=O)CO)C[C@@H]3O[C@H]1C[C@H](N)[C@H](O)[C@H](C)O1 [DOXORUBICIN HYDROCHLORIDE]		840 nM	440 nM	110 nM		
Cc1c2c3cc(NC(=O)[C@H]4CCCN4)ccc3nc-2n(C)c2ccccc12.Cl.Cl	soluble	730 nM	600 nM	620 nM	5	320 nM
Cc1c2c3cc(NC(=O)[C@@H]4CCCN4C(=O)[C@@H]4CCCN4)ccc3nc-2n(C)c2ccccc12.Cl.Cl	soluble	560 nM	960 nM	360 nM	5	540 nM
Cc1c2c3cc(NC(=O)[C@@H]4CCCN4C(=O)CN)ccc3nc-2n(C)c2ccccc12.Cl.Cl	soluble	700 nM	1130 nM	440 nM	5	860 nM
